Source: the EternaBench riboswitch data

System: MS2 coat protein
Assay: apparent Kd, MS2 coat protein; higher = weaker binding; RNA-MaP array; FMN 200 µM where present
Summary of the method: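 Apparent Kd: the median of filtered binding-curve fits from single clusters. Designs were transcribed on Illumina sequencing-chip clusters by stalled E. coli RNA polymerase and titrated with SNAP-549-labelled MS2 coat protein from 0.7 or 1.5 nM, doubling to 3 µM, in 100 mM Tris-HCl pH 7.5, 80 mM KCl, 4 mM MgCl2, BSA, DTT, yeast tRNA and Tween-20. Each series ran without and then with constant ligand, and green signal was normalised to red-channel RNA signal and control-cluster median Fmax.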

[1] = designed as: OFF switch for flavin mononucleotide, no ligand
[2] = ligand present: flavin mononucleotide, designed as: OFF switch for flavin mononucleotide
[3] = designed as: ON switch for flavin mononucleotide, no ligand
[4] = ligand present: flavin mononucleotide, designed as: ON switch for flavin mononucleotide

Sequence	apparent Kd [1] [µM]	apparent Kd [2] [µM]	apparent Kd [3] [µM]	apparent Kd [4] [µM]
ACCGAGACAGAAGGAUAUACAUUGGUUACGCUGUUCGCGUCCUCGACCACAUGAGGAUCACCCAUGUAGAAGGUUUGUAGCGCG	0.0165	0.0427	–	–
AAAACAUGAGGAUCACCCAUGUAAAGAUCACUUAAUAGUUGUGAGGAUAUACGAUUUUAAAGCUAGUAGAAGGCACUGGGUACA	–	–	0.0281	0.0361
CUUAAACAUGAGGAUCACCCAUGUGAGGAUAUGAUGCGAAUAAAGAAAGAAGAAAGCAUCAGAAGGCACAUAUG	0.0869	0.236	–	–
AUUUAUGUCAAAGGAUAUAUAAAUAAAUUUAUAACAUGAGGAUCACCCAUGUACUUUAGUAUGAGGUAGAAGGUUGAUAAGAGU	–	–	0.0476	0.0356
CUGCUGAAGCUUUGCUUUAGUCGUACAUGAGGAUCACCCAUGUAGGAUAUGGUAGGCUUUGCUUACUAGAAGGAUAGAGUGGUC	0.0526	0.0276	–	–
GGUGUGGCAGGAUAUACAUCGAAGGGUGCAAAGGGCUCGGCACAUGAGGAUCACCCAUGUAGAAGGGCCUACCA	0.0149	0.0207	–	–
UUGAGGUCAGGAUAUGCAUGGCGGGACUUGCGUCGUGGCGUGGAGAAGGGACAUGAGGAUCACCCAUGUGGAGC	0.0556	0.062	–	–
GUAUCGUAUGUGAGGAUAUAUUAAACCUUGGAUUUGUAGAAGGCACAUGAGGAUCACCCAUGUCCUAGUGGUCC	0.0294	0.0333	–	–
UUUUACAUAGGAUAUAGUUUGUUGUACAUGAGGAUCACCCAUGUUUUUGUUUGUGCUUUUCUAGAAGGAUGUUUCU	0.0292	0.0254	–	–
ACCUCACAUGAGGAUCACCCAUGUCAGGAUAUACCCAAAGCUGCGAAAAUAUCCAGCUGUAGAAGGGACAGGCU	0.0139	0.0161	–	–
AUUAUUGACGAAGGAUAUGGAUACAUGAGGAUCACCCAUGUAUAUUUUGUGAUCAUAUUUAUGAUCCAGAAGGUCGUUGUUUAU	0.0373	0.113	–	–
CAGCGAAAGUAGAAGGCAGUACUGAUACAGUACUGAGGAUAUACAUGAGGAUCACCCAUGUUCUUCAGCUGGAAAUAAAUAAAA	0.00802	0.124	–	–
GAUCGUAUCCUAGGAUAUUCAUUAAAACAUGAGGAUCACCCAUGUAAAUUGGGAGAAGGAGGAUACGAUCAACAGCGAAAGCUG	–	–	0.0353	0.00652
GGAUAGGACAGAGGAUAUACGUGCUAGAGAUACUAGCAAAAUUUCCUCACAUGAGGAUCACCCAUGUAGAAGGCUGUCCAAUCG	0.0138	0.429	–	–
CCCGUCAUCGAGAAGGCCUCAACAUGAGGAUCACCCAUGUUGUAAUAUGGGAGGAUAUCGAUGAUACAGCUACGUUUCGUACCC	–	–	0.0171	0.0058
UUUGUUGUUGUGAGGAUAUCGUAGUUAUUUUGUAACGAGAAGGCACAUGAGGAUCACCCAUGUUUUUUGAUGGU	0.0227	0.09	–	–
UUAUUAUGUGUAGGAUAUGCAUAUUAUUAUUAUGCAGAAGGACAUGAGGAUCACCCAUGUAUAUUAUUAUUAUAUAUUAUAUAU	0.0309	0.0462	–	–
AUAUGAUAGAUAGGAUAUACAGAUGAAUAAUAAGUAGAAGGAUCAAAUGGGAAUUAUACAUGAGGAUCACCCAUGUUUUUGGAU	–	–	0.0501	0.0321
AAUUUUUAACAGAAGGCGUUUAUAGUUAAGUUACGAGGAUAUGUUUUACAUGAGGAUCACCCAUGUUACUAGGGUAGUAUAUAU	–	–	0.0424	0.0307
GUAGAGGAUUGAGGAUAUGCAGAGAGAUCAUGCGCGUCGCGCACAUGAGGAUCACCCAUGUAAGAGCAGAAGGUAACUAUGGAC	0.0799	0.0493	–	–
GAUAAGGGCGAGGAUAUGCCAUUGGCUGAGGUCGUAGAAGGUGCCACAUGAGGAUCACCCAUGUAUCAAGUACG	0.0345	0.0324	–	–
GGCGGUGAUCUAUUAGGACACAUGAGGAUCACCCAUGUGACAGAGGAUAUACGGAACUUUGGAUAGUAGAAGGCUGUCGCAAAA	0.315	0.119	–	–
UUAUUAGCAGGAUAUAUCCAGGAUCACAUGAGGAUCACCCAUGUGACCGCUUGAGAUUCUAUAGAAGGGCUUUAUU	0.0196	0.0181	–	–
UCAUUAUAAAUCCAUCAUAACUACAUGAGGAUCACCCAUGUGCAGGAUAUCGAUGGUUUAACUAUCGAGAAGGGCAUUUACAGA	0.0478	0.146	–	–
AAGCUGACAAUAAAUAACUCAAAUACAUGAGGAUCACCCAUGUAGGAUAUGCAGUGGAAUACACUGCAGAAGGACAUAGUCAGC	0.0136	0.0219	–	–
GUCGGAAACGACAAGUAGCAAUCGGAGGAUAUUCAUUAAAACAUGAGGAUCACCCAUGUAAAAUGGGAGAAGGCCGAUUGCUAC	–	–	0.0136	0.00603
UUGUUAGGGAGAGGAUAUUGACAUGAGGAUCACCCAUGUAUUUGGGAGUGUUUACUGAAUUCUCACGAGAAGGCUUACGAAUUU	0.55	0.471	–	–
GCGUGGAAUACAGGAUAUGUUGUACAAUAAUCUUUGAGGCAUUGAGAUUAUACAGAAGGGUAAACAUGAGGAUCACCCAUGUAA	0.031	0.0251	–	–

Sequence	apparent Kd [1] [µM]	apparent Kd [2] [µM]	apparent Kd [3] [µM]	apparent Kd [4] [µM]
AAGUUUAACGAAGGAUAUGGUUACAUGAGGAUCACCCAUGUAUUUUUUGUGAUCUUGAAAUAGUUCCAGAAGGUCGUAUACAUA	0.138	0.359	–	–
CAAUUUAUAACAGGAUAUAUAAUACAAUGAUUAAUAGAAGGGUUUAAUACAUGAGGAUCACCCAUGUCAUGUGUCAUAAUUACC	0.0401	0.032	–	–
ACAGCGUGAGGAUAUACAUGAGGAUCACCCAUGUAUGGCAGGUUAUCCUGUCGUGAGUGUAGAAGGCACGCUGU	0.0174	0.0589	–	–
GAGUGACAUGAGGAUCACCCAUGUGAGGAUAUCGGACGGACCAAAUUAACAAUAUUUGCGAGAAGGCACAUCGG	0.0885	0.13	–	–
GGUGCACGCACAGGAUAUCCGGCGGCGCUCGUCGGAGAAGGGUGACAUGAGGAUCACCCAUGUACGUGCAACUCAGUUUGAGUG	–	–	0.0425	0.0339
AAUAUAGAGCUGGAAUAAAACACAACAUGAGGAUCACCCAUGUAGGAUAUCAGCACGAUAAGUGCUGAGAAGGACAUCCAGCUC	0.0147	0.0142	–	–
GGGCUCGGUGUGAGGAUAUGCUCGGGUAAAUCUGGGUAGAAGGCACAUGAGGAUCACCCAUGUAAGCUGGGUCU	0.0339	0.0339	–	–
GUAGCAUACCGAGGAUAUUCAUACAAUAAAUAAACAUGAGGAUCACCCAUGUGGCGAAAGCCUAGGGAGAAGGCGGAAUGCUAC	–	–	0.154	0.0218
CGCAGCGCAGGAUAUACAUGAGGAUCACCCAUGUACUGGCUCGGCACAGGGUCUCAAGGUAGAAGGGUGCAAAU	0.0226	0.0231	–	–
GGAUUACAUGAGGAUCACCCAUGUGAGGAUAUCGAUGUCCAGUAAUACGUGCGGGACUCGAGAAGGCACUUGGA	0.0401	0.2	–	–
UUAAUGUGAGGAUAUCAGGUGUGCUAGCGUACUGGUACAUCUGAGAAGGCACAUGAGGAUCACCCAUGUUCCAG	0.0328	0.1	–	–
GACAUUGGCAAGAAGGCAAACAUGAGGAUCACCCAUGUUCUGUAUGUAUUUUGAGGAUAUUGCCAAUGUAUGUGGAUCACCCAA	0.00891	0.0101	–	–
GUGAGUAGUCAGGAUAUGCUGUACAAAAGUACAGCAGAAGGGAUUACAUGAGGAUCACCCAUGUUUUCUUCAUG	0.0835	0.564	–	–
AAAUAGCGAGGAUAUACAUGAGGAUCACCCAUGUGGACUGAUGUCGCAUGAUUCAGUGGUAGAAGGUGCUCAAA	0.0904	0.127	–	–
UUACUAUUACAGAAGGUUAAAUAAUAUAUAAAUGAAGGAUAUGUAACAUGAGGAUCACCCAUGUUUCACCCACAUGAGGAUCAU	0.00963	0.00957	–	–
GAUAGGACAGAGAAGGACGUAGCUAGAGAUACUAGCAUAUGAACCUUCACAUGAGGAUCACCCAUGUAGGAUAUCUGUCCUAUC	0.00334	0.00335	–	–
CGAGCCUAUGUAAGGAUAUCACGAUAAAACCAGCGUGAGAAGGUACAUGAGGAUCACCCAUGUUCACGACUGGC	0.0139	0.0147	–	–
GGAUGAUUAAUAGGAUAUUAGUUGUAAAAUGUUUAAGAAGGAUUAAUGAUUUAAACGACCAGUUACAUGAGGAUCACCCAUGUU	–	–	0.0279	0.0214
UUGCAGUCGUCAGGAUAUAGUAUUACGGCCAUUUAUUUUUUCAUACAUGAGGAUCACCCAUGUCGCUAGAAGGGAUUAUCGAUU	0.0491	0.0454	–	–
AACAGUAGAGGAUAUACAUGAGGAUCACCCAUGUGAGAAUUAAGUGGCGUACCACUAAGUAGAAGGCUACUGGA	0.0969	0.235	–	–
GUCAGCUUGUGAGGAUAUACAACACUGCUUCGGCAGUGUAUUAAGAUCACAUGAGGAUCACCCAUGUAGAAGGCACGAGCUGAU	0.014	0.257	–	–
UAAUAAUAAUGAGGAUAUAUACAACAUGAGGAUCACCCAUGUACCCAUGUAGUAGAAGGCAUAUUUUUUGUUAAUAACAUAACU	–	–	0.0538	0.0321
GUCAUCUCAUGAGGAUAUGCUCGGGUUUCCCGAGCAGAAGGCAUGUCAUAAGACAUGAGGAUCACCCAUGUAUUUAAGAUUGUA	–	–	0.0496	0.00892
ACCUCACAUGAGGAUCACCCAUGUUAGGAUAUCUCGACACUCCGCGGGCGGUAGCGUCAGAGAAGGAACGUGCU	0.0291	0.0249	–	–
AUAAUGUAAGGAUAUCAGUCGUAAUUAAUUUAAUUAUCGACUGAGAAGGUACAUGAGGAUCACCCAUGUGGUCA	0.916	0.102	–	–
AAGCAGGGAGGAUAUACAUGGACACACAUUGGUGUAGAACUACAUGAGGAUCACCCAUGUAGAAGGCCCAAAUA	0.0529	0.0715	–	–
UUUUAACAUGAGGAUCACCCAUGUGAGGAUAUCGAAAUUUAUAUUUAUAUUAAUUAAUCGAGAAGGCACAUUUU	0.151	0.156	–	–
